Bioassay records from PubChem BioAssay.
A selection: hits, their analogues and other compounds. The true share with any hit is near 3.3%.
Lipid droplet: inhibitors of hepatocyte lipid droplet formation, primary screen, imaging, high-throughput imaging, BODIPY stain; inhibition, % at 6.5 µM; 240,000 tested, 0.4% active; AML12 mouse hepatocytes, oleate lipid droplets; AID 1656, 2009;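 active = lipid droplet intensity inhibited by at least 50%, with more than 500 cells counted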
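Test system: AML12 mouse liver cells; schedule: overnight exposure; technique: high-content imaging of BODIPY-stained droplets and DAPI nuclei; read-out: % inhibition of corrected integrated BODIPY droplet signal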
HGIII-sPLA2 inh: human group III sPLA2 inhibitors, primary screen, biochemical, QFRET, BODIPY PC-A2 liposome substrate; Group 3 secretory phospholipase A2 (Homo sapiens), Q9NZ20; QFRET BODIPY PC-A2 liposome hydrolysis, fluorescence; inhibition, % at 12.2 µM; 370,000 tested, 0.56% active; AID 743126, 2013;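 active = inhibition above mean plus 3 SD of compounds lying within the high and low control bounds, cut at about 19% in these data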
PfM18AAP inh: PfM18AAP inhibitors, malaria aminopeptidase, primary screen, biochemical, QFRET, recombinant enzyme | H-Glu-NHMec fluorogenic cleavage | M18 aspartyl aminopeptidase (Plasmodium falciparum 3D7) | inhibition, % at 7.35 µM | 290,000 tested, 1.2% active;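 active = inhibition above the campaign mean inhibition over all tested compounds plus 3 SD, cut at about 28% in these data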
NRP1-CendR mod: modulators of CendR peptide binding to NRP-1, primary screen, biochemical, fluorescence polarization, uHTS | FAM-RPARPAR peptide binding to NRP-1 | inhibition, % at 25 µM | 360,000 tested, 0.85% active | AID 602438, 2012;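 active = inhibition or corrected inhibition above about 18%, plus a signal ratio from 0.5 to 1.5, limit read from the data, passing the limit was not always enough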
Arrestin-AP2 inh: inhibitors of beta-arrestin/AP2 binding, primary screen, biochemical, GPCR trafficking, flow cytometry | FITC-arrestin peptide / GST-AP2 beads; AP2 beta2 appendage carries R879A mutation | inhibition, % at 10 µM | 340,000 tested, 0.31% active | AID 504490, 2011;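 active = inhibition above a set limit, near 3 SD of compounds lacking own fluorescence, cut at about 54% in these data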
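System: GST-AP2 R879A glutathione beads. Medium: PBS with 0.05% Tween 20 and 0.1% BSA. Also added: FITC-arrestin peptide, 50 nM. Incubation: 12 min plus 1 h, RT. Measured by: high-throughput flow cytometry of beads, ex 488, em 535 nm. Evaluation: percent drop in bead-associated FITC signal.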
HTR2A ag: mouse Htr2a agonists via beta-arrestin recruitment, primary screen, cell-based, luminescence; CHO-K1 mHTR2A beta-arrestin complementation; percent of 30 µM serotonin response; activation, % at 7.6 µM; 5-hydroxytryptamine receptor 2A (Mus musculus), P35363; 360,000 tested, 0.66% active; AID 624169, 2012;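 active = activation above a run cutoff, the mean activation of all tested compounds plus 3 SD, cut at about 14% in these data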
Target sequence (P35363 whole entry, looked up): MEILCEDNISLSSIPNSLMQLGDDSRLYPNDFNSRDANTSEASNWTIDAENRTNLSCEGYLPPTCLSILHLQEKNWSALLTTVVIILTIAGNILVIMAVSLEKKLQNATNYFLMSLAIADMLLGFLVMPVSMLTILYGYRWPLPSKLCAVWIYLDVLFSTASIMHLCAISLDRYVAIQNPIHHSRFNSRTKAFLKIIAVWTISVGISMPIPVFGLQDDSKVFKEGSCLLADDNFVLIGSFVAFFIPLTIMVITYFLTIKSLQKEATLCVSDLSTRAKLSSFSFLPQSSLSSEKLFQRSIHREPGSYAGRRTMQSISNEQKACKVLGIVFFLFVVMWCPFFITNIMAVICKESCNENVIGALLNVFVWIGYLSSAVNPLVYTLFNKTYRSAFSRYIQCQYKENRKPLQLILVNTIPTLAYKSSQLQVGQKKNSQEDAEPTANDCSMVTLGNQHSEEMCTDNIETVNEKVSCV
Hits are given with their value; n = inactive; x = no result given; ! = not confirmed by another sample.

SMILES	Lipid droplet	HGIII-sPLA2 inh	PfM18AAP inh	NRP1-CendR mod	Arrestin-AP2 inh	HTR2A ag
COc1ccc(CN2CCN(c3ncnc4scc(-c5ccc(F)cc5)c34)CC2)cc1	n	n	n	n	n	n
O=C(CC1C(=O)NCCN1Cc1ccc(F)c(F)c1)NCCn1cccn1 (stereo not drawn)	n	n	n	28	n	n
C[C@H](CO)N1C[C@H](C)[C@@H](CN(C)C(=O)Nc2ccc3c(c2)OCO3)Oc2c(NS(=O)(=O)c3ccc(F)cc3)cccc2C1=O	x	n	x	31	n	n
Cc1ccc(-n2c(N)c(C(=O)N3CCCCC3)sc2=S)cc1	n	n	n	n	n	n
CS(=O)(=O)N1CCC(Oc2cccc(C(=O)NCCCC3CCCC3)c2)CC1	n	x	n	n	61	n
Cc1cn([C@H]2C[C@H](O)[C@@H](CCC(=O)NCCc3ccc4ccccc4c3)O2)c(=O)[nH]c1=O	x	n	x	22	x	n
O=c1c(O[C@@H]2O[C@H](CO)[C@@H](O)[C@H](O)[C@H]2O)c(-c2ccc(O)c(O)c2)oc2cc(O)cc(O)c12	n	x	68	x	x	x
CCCC(C)C(=O)NC1CCCCN(Cc2ccc(C)cc2)C1=O (stereo not drawn)	x	n	x	x	x	x
CC(=O)NC(c1ccco1)c1cc(F)c2cccnc2c1O (stereo not drawn)	x	n	x	n	n	n
CCCNC(=O)c1cc(C)no1	n	n	n	25	n	n
CC(C(=O)O)N(c1ccccc1Cl)S(C)(=O)=O (stereo not drawn)	x	n	x	n	n	n
CCCCn1c(SCCN2CCCCC2)nc2c1c(=O)n(C)c(=O)n2C	x	n	x	n	x	n
CCOC(=O)C1=C(c2ccccc2)N2CCN=C2S1	x	x	32	x	x	x
Nc1ncnc2c(C3OC(CO)C(O)C3O)c[nH]c12 (stereo not drawn)	x	n	x	n	n	n
COc1cccc2cc(C(=O)C3=C(O)C(=O)N(CCN4CCOCC4)C3c3ccc(C(C)(C)C)cc3)oc12 (stereo not drawn)	n	n	n	n	n	n
CC(=O)OCC(=O)[C@@]1(O)CC[C@H]2[C@@H]3CCC4=CC(=O)C=C[C@]4(C)[C@H]3C(=O)C[C@@]21C	n	n	n	n	n	n
CC(=O)C(C(c1ccccc1)N1CCCc2ccccc21)N1CCOCC1 (stereo not drawn)	x	n	x	24	n	n
NCc1cc2c3c(c1)CCCN3CCC2	n	n	n	40	n	n
CSc1ccc(/C=N/Nc2nc(C)cc(C)n2)cc1	n	n	n	n	n	n
CCCNC(=O)C1(CC2CC(c3ccccc3)=NO2)CCN(C(=O)C2(C)CC2)CC1 (stereo not drawn)	x	n	x	n	n	n
CCCNC(=O)C[C@H]1CC[C@H]2[C@@H](COc3ccc(NC(=O)Nc4ccccc4)cc3C(=O)N2C)O1	x	n	x	x	x	x
CCOC(=O)/C=C/COc1ccccc1[N+](=O)[O-]	n	n	n	28.4	n	n
Cn1c(N)c(C(=O)COC(=O)C2(c3ccccc3F)CCCC2)c(=O)n(C)c1=O	x	n	n	32.0	n	n
O=c1nc2s/c(=C\c3ccc(-c4ccccc4[N+](=O)[O-])o3)c(=O)n2nc1-c1ccccc1	n	n	n	36	n	n
Cn1c(=O)c2[nH]c(-c3ccccc3)c(O)c2n(C)c1=O	n	n	58	36	n	n
SMILES	Lipid droplet	HGIII-sPLA2 inh	PfM18AAP inh	NRP1-CendR mod	Arrestin-AP2 inh	HTR2A ag
O=C1NC[C@H](CCCCN2C[C@H](Cc3ccc(O)cc3)N(Cc3ccccc3)C(=O)C2=O)N(CCc2ccccc2)C1=O	x	n	x	n	x	n
COc1ccccc1C(=O)NCCCNC(=O)c1cccnc1	n	n	n	33	n	n
Cc1cccc(C)c1OCC(=O)Nc1ncn[nH]1	n	n	29	n	n	n
O=C1CSC(=S)N1/N=C/c1ccc(O)c(O)c1O	n	x	68	n	57	n
COc1ccc(C(=O)Cn2nnc(-c3ccccc3NC(=O)C3CC3)n2)cc1	x	n	n	33.2	n	n
Cc1cn([C@H]2C[C@H](O)[C@@H](CCC(=O)NCC(c3ccccc3)c3ccccc3)O2)c(=O)[nH]c1=O	x	n	x	n	x	n
